Results on one molecule are retold here after article PMC9179932 (Nature chemical biology, 2022).

In data set [1] the test system is bestatin-sensitive aminopeptidases. In words: Recombinant aminopeptidase AMC reporter assays. Conditions: Supplementary Table 1. It is filed as biochemical. Summed up: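 Recombinant enzymes are incubated with test compound over a concentration range, then AMC substrate is added. Enzyme and substrate pairs: RNPEP 1.4 nM with 200 μM R-AMC; DPP3 0.6 nM with 100 μM RR-AMC; LTA4H 114.3 nM with 400 μM R-AMC; NPEPPS 1 nM with 10 μM L-AMC; ANPEP 1.2 nM with 100 μM A-AMC. Fluorescence (380/460 nm) is recorded at 25 °C for 30 min.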
On the technique in general: A reporter such as luciferase makes a cellular process visible.

The next data set addresses NLRP1–DPP9 interaction (Homo sapiens, UniProt Q86TI2). In words: DPP9 displacement from FLAG-NLRP1 on anti-FLAG beads. It is filed as binding. Conditions: VbP 10 μM; VP dipeptide 0.5, 5 mM; CQ31, CQ04 10 μM.
The target of a further data set is recombinant DPP9 (Homo sapiens, UniProt Q86TI2). In words: AP-AMC-based DPP9 substrate assay. It is filed as biochemical. Conditions: Supplementary Table 1. Put shortly:
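Recombinant DPP9 (1 nM) is dispensed into 384-well plates and test compound is added by pintool over a concentration series. Reaction starts with 25 μM AP-AMC. Cleavage is read as rising fluorescence (ex/em 380/460 nm) at 25 °C for 30 min.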

In data set [2] the target is T1, XPNPEP3 (Homo sapiens, UniProt Q9NQH7). In words: XPNPEP3 enzymatic assay. It is filed as biochemical. Conditions: Supplementary Table 2. Put shortly:
(§1)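 Enzymes are XPNPEP1 recombinant at 3.5 nM, or XPNPEP3 FLAG-immunoprecipitated after 48 h overexpression in HEK 293T. Each is treated with graded doses of test compound. H-Lys(abz)-Pro-Pro-pNA is added at 100 μM final, and fluorescence (ex/em 320/410 nm) is monitored for 30 min.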

Another data set addresses NPEPPS (Homo sapiens, UniProt P55786). The data set is described as follows: CETSA in HEK 293T lysates. The note with it: 10 μM. It is filed as binding. Summed up:
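HEK 293T cells homogenised by sonication; debris cleared at 10,000g for 10 min. Clarified lysate incubated 30 min with test compound, then heated 30 min at a series of set temperatures between 38.7 and 70.9 °C. Aggregates pelleted at 18,000g for 20 min; soluble target in supernatant detected by immunoblotting.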

The target of data set [3] is T1, XPNPEP3. In words: CETSA in THP-1 cell lysates. It is filed as binding. Summed up:
(§2)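 THP-1 (Cas9) cell lysate is made by sonication and cleared at 10,000g for 10 min. It is exposed to test compound (0.5 or 5 μM) for 30 min, then heated 30 min at 40.6, 50.8, 60.1 or 70.9 °C. After spinning at 18,000g for 20 min, the soluble fraction is immunoblotted.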

For data set [4], the target named is T2, PEPD (Homo sapiens, UniProt P12955).
T2 sequence (P12955 1-493): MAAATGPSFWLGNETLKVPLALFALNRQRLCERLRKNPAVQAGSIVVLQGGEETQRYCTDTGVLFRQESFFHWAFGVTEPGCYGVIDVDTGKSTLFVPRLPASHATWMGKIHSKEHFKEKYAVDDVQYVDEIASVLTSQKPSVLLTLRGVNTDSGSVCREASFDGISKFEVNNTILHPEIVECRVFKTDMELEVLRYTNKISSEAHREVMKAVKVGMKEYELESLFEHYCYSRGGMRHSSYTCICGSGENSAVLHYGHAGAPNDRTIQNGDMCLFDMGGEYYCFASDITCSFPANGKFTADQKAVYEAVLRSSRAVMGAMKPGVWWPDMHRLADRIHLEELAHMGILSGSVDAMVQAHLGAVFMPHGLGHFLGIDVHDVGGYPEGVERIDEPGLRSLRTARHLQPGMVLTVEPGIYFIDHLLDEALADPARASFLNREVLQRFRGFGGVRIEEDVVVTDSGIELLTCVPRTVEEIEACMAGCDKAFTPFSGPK
The data set is described as follows: CETSA in THP-1 cell lysates. It is filed as binding. Conditions: 0.5, 5 μM. Put shortly: as §2

The target in data set [5] is T2, PEPD. The data set is described as follows: CETSA in HEK 293T lysates. It is filed as binding. Conditions: 10 μM. Put shortly:
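HEK 293T cells are sonicated and cleared at 10,000g for 10 min. Clarified lysate is incubated with test compound (10 μM) for 30 min, then heated for 30 min at a temperature series. Aggregates are pelleted at 18,000g for 20 min, and the soluble supernatant is immunoblotted for the target.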

Another data set deals with MV4;11 cells. The data set is described as follows: MV4. It is filed as cell-based. Conditions: 24 h, CTG.
The next data set addresses T3, prolidase (PEPD) (Homo sapiens, UniProt P12955).
T3 sequence (P12955 1-493): T2 sequence (P12955 1-493)
In words: Prolidase activity. It is filed as biochemical. The note with it: dose-dependent. Summed up: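 THP-1 lysates are normalised to 5 mg ml−1 and incubated with Ala-Pro dipeptide (40 μM final) and test compound at varying doses. Released alanine is quantified as increasing resorufin fluorescence (535/587 nm) at 25 °C using an L-alanine detection kit.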

Data set [6] addresses T4, XPNPEP1 (Homo sapiens, UniProt Q9NQW7). In words: XPNPEP1 enzymatic assay. It is filed as biochemical. Conditions: Supplementary Table 2. Put shortly:
as §1
Target sequence in this assay (Q9NQW7 whole entry, species assumed): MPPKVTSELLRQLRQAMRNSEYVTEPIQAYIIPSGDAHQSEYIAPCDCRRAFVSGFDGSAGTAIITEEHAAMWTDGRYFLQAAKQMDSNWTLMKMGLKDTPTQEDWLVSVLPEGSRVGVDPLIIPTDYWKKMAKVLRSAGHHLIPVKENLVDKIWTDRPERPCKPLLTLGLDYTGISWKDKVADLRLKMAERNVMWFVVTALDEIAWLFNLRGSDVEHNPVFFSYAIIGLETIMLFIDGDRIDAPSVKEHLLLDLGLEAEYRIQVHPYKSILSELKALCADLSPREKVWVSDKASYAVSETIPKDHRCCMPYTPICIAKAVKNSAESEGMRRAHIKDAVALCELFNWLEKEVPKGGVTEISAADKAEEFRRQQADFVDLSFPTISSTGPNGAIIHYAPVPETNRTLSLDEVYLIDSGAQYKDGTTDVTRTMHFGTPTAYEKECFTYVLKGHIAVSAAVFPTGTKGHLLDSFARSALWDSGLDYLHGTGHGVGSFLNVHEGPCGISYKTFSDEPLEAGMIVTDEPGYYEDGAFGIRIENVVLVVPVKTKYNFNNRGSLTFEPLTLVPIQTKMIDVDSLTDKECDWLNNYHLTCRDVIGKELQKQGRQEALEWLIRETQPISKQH

In data set [7] the target is T2, PEPD. The data set is described as follows: PEPD assay. It is filed as biochemical. Put shortly: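 His-tagged human PEPD is expressed in E. coli Rosetta DE3 (IPTG, 4 h, 37 °C) and purified on TALON resin. Enzyme at 50 nM is mixed with Ala-Pro (40 μM final) and test compound. Liberated alanine is measured fluorometrically (resorufin, ex/em 535/587 nm) at 25 °C with an L-alanine assay kit.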

In data set [8] the target is T4, XPNPEP1. In words: CETSA in THP-1 cell lysates. It is filed as binding. The note with it: 0.5, 5 μM. Summed up:
as §2
Target sequence in this assay (Q9NQW7 whole entry): as the sequence (Q9NQW7 whole entry, species assumed) above

Sequence of NPEPPS (P55786 whole entry): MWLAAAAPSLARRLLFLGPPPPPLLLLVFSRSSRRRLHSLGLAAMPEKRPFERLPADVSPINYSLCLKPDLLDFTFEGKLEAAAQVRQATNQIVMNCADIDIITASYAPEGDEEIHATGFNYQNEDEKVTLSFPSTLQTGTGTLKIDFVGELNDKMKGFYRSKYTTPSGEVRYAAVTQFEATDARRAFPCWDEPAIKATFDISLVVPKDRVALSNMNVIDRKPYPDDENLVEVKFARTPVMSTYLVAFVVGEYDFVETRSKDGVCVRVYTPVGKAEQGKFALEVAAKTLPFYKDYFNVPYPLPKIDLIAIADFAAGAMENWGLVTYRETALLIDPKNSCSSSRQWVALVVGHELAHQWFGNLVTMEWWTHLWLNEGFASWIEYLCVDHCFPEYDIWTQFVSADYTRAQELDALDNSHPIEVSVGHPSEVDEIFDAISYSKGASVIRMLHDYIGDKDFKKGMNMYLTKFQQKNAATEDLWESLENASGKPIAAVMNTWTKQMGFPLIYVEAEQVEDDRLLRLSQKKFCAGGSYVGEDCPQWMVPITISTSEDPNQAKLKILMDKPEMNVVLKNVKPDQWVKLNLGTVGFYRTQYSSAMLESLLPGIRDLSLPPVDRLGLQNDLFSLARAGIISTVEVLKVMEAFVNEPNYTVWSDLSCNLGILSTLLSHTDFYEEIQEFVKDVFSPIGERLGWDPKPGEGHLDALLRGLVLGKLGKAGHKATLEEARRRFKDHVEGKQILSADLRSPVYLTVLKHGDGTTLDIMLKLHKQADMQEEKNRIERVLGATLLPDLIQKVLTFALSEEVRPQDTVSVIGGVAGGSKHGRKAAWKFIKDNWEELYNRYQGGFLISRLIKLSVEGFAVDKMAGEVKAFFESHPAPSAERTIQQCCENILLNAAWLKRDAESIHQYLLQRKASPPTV
Sequence of recombinant DPP9 (Q86TI2 whole entry, species assumed): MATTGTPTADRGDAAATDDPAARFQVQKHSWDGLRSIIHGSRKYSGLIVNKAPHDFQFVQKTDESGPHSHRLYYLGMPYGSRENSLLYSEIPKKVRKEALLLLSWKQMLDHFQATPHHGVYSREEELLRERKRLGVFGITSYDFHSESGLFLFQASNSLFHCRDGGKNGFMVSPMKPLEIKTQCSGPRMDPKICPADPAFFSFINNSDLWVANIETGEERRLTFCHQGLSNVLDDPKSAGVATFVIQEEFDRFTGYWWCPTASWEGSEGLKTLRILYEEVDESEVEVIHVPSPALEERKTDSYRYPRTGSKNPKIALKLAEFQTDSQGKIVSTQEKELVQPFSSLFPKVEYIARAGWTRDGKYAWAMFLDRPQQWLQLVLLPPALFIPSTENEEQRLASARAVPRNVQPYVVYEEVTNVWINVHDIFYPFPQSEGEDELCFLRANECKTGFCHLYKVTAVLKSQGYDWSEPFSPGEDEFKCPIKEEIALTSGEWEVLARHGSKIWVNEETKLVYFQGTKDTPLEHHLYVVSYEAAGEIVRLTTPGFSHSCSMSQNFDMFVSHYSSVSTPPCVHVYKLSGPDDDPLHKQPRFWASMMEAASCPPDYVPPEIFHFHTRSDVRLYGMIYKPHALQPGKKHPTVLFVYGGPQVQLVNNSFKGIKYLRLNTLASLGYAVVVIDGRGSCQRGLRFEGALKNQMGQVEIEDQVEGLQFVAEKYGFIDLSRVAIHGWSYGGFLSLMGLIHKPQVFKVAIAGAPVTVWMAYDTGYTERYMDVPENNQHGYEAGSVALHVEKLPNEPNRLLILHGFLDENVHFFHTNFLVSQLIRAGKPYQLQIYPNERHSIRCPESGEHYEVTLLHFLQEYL
Sequence of NLRP1–DPP9 interaction (Q86TI2 whole entry): as the sequence (Q86TI2 whole entry, species assumed) above

Usually IC50 stands for the concentration that gives 50% inhibition. On to `CC(C)C[C@@H](N)C(O)C(=O)N1CCC[C@H]1C(=O)O` (stereo partly drawn) [CQ04, (2S,3R)-3-amino-2-hydroxy-5-methyl-hexanoyl-proline], for which the “inhibition of bestatin-sensitive aminopeptidases” value in data set [1] is reported as “did not inhibit”. For the same molecule, the “disruption of NLRP1–DPP9 interaction (DPP9 elution)” value at NLRP1–DPP9 interaction is on record as “had no impact on the NLRP1 ternary complex”. Also, at recombinant DPP9, the “direct DPP9 (DPP8/9) inhibition” value was “did not inhibit”. Also, the “inhibition of XPNPEP3 in an enzymatic assay” value on XPNPEP3 [2] was “inhibited XPNPEP3”. In addition, the “thermal stabilization of NPEPPS” value at NPEPPS is reported as “nor the bestatin-sensitive aminopeptidase NPEPPS”. On XPNPEP3 [3], the “thermal stabilization of XPNPEP3” value is reported as “slightly stabilized XPNPEP3”. Moreover, the “thermal stabilization of PEPD” value at PEPD [4] is “stabilize both PEPD and XPNPEP1”; on PEPD [5], “stabilized PEPD”. Further, in the data set with MV4;11 cells (CASP1−/−), the “cytotoxicity in CASP1−/− MV4;11 cells” value is on record as “not cytotoxic”. Besides, the “cytotoxicity in WT MV4;11 cells” value with MV4;11 cells (WT) was “not cytotoxic”. At prolidase (PEPD), the “prolidase activity (Ala-Pro dipeptide cleavage) in THP-1 cell lysates” value is on record as “completely blocked prolidase activity”. Further, the “inhibition of XPNPEP1 enzymatic activity” value at XPNPEP1 [6] is listed as “inhibits XPNPEP1 enzymatic activity”. Moreover, 160 nM corresponded to half-maximal inhibition at PEPD [7] (IC50). Moreover, the “thermal stabilization of XPNPEP1” value at XPNPEP1 [8] is “stabilize both PEPD and XPNPEP1”.
